In ChEMBL document CHEMBL1165965, “Synthesis and structure-activity relationships of 1,2,3,4-tetrahydropyrido[2,3-b]pyrazines as potent and selective inhibitors of the anaplastic lymphoma kinase” (Bioorg Med Chem, 2010):

How the values were obtained:
[1] = target: Death-associated protein kinase 2 (Homo sapiens) (UniProt Q9UIK4); experiment: Inhibition of DAPK2 at 1 uM
How it was run: (§1)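 Single-concentration screen using Ambit Bioscience KINOMEscan technology across a panel of 250–400 kinases. Per-kinase inhibition from this screen was summarized as S(90), the fraction of kinases inhibited by more than 90%.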

[2] = Inhibition of FLT3 ITD mutant at 1 uM
How it was run: (§2)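 Single-concentration screen on the Ambit KINOMEscan platform, run against a panel of 250–400 kinases. Per-kinase inhibition was also summarized as S(90), the fraction of kinases inhibited by more than 90%.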

[3] = system: Mast/stem cell growth factor receptor Kit (Homo sapiens), P10721 [V559D,T670I]; experiment: Inhibition of KIT V559D,T670I mutant at 1 uM; how it was run: as §2
[4] = target: Tyrosine-protein kinase ABL1 (Homo sapiens) (UniProt P00519); experiment: Inhibition of ABL1 at 1 uM
How it was run: (§3)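 Ambit KINOMEscan screen at a single concentration across a 250–400 kinase panel, recorded as percent inhibition. Selectivity was expressed as S(90), the fraction of kinases inhibited >90%.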

[5] = target: Macrophage colony-stimulating factor 1 receptor (Homo sapiens) (UniProt P07333); experiment: Inhibition of CSF1R at 1 uM; how it was run: as §1
[6] = target: Tyrosine-protein kinase receptor UFO (Homo sapiens) (UniProt P30530); experiment: Inhibition of AXL at 1 uM; how it was run: as §3
[7] = target: Serine/threonine-protein kinase 38 (Homo sapiens) (UniProt Q15208); experiment: Inhibition of NDR1 at 1 uM
[8] = target: cAMP-dependent protein kinase catalytic subunit beta (Homo sapiens) (UniProt P22694); experiment: Inhibition of PKAC-beta at 1 uM
[9] = target: Platelet-derived growth factor receptor beta (Homo sapiens) (UniProt P09619); experiment: Inhibition of PDGFRB at 1 uM
[10] = target: Receptor tyrosine-protein kinase erbB-3 (Homo sapiens) (UniProt P21860); experiment: Inhibition of ERBB3 at 1 uM
[11] = target: T1, Phosphatidylinositol 4,5-bisphosphate 3-kinase catalytic subunit delta isoform (Homo sapiens) (UniProt O00329); experiment: Inhibition of PIK3CD at 1 uM
T1 sequence (whole entry): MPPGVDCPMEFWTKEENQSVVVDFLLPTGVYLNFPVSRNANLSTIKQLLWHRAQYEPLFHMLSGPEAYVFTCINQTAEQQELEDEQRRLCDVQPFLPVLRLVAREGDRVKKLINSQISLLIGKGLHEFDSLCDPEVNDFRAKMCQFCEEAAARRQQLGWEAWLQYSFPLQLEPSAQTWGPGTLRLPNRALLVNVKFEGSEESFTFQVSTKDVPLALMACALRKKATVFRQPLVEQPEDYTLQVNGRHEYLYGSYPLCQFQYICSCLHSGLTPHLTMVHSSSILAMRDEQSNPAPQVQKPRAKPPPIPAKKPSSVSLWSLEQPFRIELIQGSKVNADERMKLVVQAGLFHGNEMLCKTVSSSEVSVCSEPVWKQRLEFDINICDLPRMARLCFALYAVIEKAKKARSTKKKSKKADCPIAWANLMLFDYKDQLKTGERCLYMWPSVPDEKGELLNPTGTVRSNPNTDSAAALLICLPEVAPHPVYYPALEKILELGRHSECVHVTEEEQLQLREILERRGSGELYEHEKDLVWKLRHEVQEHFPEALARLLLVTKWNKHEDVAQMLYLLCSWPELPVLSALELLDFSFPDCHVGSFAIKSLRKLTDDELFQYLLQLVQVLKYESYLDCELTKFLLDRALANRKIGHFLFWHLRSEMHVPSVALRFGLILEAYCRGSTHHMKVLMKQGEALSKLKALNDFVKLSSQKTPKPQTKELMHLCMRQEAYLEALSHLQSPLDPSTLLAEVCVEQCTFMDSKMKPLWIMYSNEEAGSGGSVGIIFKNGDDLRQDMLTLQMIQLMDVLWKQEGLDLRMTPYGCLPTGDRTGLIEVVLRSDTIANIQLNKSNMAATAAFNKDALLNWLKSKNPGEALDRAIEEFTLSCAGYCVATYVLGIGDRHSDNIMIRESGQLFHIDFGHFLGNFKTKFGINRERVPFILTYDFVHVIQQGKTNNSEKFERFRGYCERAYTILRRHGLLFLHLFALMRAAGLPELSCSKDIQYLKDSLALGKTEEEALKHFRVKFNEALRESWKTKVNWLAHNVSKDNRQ

[12] = target: T2, Serine/threonine-protein kinase ULK3 (Homo sapiens) (UniProt Q6PHR2); experiment: Inhibition of ULK3 at 1 uM
T2 sequence (whole entry): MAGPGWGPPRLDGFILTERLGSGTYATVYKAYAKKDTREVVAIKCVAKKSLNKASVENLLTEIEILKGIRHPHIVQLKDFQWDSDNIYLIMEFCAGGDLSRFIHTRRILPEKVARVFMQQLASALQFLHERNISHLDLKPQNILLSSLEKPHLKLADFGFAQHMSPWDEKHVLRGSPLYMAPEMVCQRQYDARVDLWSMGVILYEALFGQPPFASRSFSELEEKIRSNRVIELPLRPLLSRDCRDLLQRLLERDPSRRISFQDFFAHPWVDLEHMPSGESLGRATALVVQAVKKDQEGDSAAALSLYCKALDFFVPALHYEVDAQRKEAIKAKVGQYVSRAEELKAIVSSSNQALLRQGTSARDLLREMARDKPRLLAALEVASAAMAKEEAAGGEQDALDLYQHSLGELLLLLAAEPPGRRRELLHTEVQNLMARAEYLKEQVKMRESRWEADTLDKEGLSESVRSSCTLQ

Macrophage colony-stimulating factor 1 receptor (Homo sapiens), sequence (P07333 whole entry): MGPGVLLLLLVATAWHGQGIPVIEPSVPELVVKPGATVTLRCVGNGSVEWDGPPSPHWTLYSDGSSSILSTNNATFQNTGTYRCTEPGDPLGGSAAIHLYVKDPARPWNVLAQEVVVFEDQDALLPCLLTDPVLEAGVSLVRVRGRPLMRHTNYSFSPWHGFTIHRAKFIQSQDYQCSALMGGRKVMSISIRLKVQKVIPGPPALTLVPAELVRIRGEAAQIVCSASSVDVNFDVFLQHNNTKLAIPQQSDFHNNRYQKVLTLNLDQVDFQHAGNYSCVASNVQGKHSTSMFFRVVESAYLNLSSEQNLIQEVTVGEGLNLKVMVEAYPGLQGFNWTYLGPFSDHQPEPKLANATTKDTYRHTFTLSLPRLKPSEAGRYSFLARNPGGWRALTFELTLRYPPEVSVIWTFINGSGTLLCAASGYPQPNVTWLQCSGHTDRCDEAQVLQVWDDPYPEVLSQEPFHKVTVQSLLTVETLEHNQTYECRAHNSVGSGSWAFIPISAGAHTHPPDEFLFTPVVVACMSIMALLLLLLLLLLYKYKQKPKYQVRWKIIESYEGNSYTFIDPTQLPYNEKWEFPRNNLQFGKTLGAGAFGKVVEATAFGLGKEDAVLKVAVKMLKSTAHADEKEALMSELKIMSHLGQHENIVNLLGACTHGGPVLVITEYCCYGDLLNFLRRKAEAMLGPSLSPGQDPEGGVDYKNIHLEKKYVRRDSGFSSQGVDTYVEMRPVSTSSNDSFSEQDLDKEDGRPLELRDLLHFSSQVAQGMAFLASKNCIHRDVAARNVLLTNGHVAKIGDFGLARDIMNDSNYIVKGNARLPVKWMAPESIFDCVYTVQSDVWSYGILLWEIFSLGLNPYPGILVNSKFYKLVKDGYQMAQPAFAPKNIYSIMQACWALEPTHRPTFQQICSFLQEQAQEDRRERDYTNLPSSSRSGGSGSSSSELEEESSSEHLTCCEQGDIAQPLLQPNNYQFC
Mast/stem cell growth factor receptor Kit (Homo sapiens), P10721 [V559D,T670I], sequence (P10721 whole entry V559D/T670I): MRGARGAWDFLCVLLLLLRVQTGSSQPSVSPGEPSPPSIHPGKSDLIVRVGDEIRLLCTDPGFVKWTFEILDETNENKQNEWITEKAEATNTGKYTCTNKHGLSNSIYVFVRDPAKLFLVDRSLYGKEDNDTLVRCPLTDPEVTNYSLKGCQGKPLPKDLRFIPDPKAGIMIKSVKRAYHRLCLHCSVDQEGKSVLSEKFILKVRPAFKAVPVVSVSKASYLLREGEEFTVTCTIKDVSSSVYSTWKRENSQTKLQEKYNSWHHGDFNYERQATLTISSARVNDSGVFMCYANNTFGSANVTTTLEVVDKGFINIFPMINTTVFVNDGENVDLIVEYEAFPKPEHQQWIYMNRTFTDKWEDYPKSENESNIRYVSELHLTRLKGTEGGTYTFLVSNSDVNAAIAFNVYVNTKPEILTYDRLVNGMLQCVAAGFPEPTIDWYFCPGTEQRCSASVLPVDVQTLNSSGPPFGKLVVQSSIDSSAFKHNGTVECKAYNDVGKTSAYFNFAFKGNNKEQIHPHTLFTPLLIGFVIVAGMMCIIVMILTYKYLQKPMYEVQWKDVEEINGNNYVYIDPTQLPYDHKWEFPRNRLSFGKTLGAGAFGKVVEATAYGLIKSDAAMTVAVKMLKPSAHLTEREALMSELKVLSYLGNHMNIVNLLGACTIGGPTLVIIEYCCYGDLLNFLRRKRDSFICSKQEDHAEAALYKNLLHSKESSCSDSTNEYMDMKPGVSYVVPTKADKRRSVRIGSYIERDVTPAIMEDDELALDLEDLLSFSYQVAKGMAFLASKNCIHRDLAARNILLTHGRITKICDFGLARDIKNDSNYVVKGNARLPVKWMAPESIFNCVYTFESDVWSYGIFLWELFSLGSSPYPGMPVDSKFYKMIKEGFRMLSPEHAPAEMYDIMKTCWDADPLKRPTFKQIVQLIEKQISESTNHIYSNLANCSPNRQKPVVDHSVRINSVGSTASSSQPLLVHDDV
Receptor tyrosine-protein kinase erbB-3 (Homo sapiens), sequence (P21860 whole entry, canonical isoform): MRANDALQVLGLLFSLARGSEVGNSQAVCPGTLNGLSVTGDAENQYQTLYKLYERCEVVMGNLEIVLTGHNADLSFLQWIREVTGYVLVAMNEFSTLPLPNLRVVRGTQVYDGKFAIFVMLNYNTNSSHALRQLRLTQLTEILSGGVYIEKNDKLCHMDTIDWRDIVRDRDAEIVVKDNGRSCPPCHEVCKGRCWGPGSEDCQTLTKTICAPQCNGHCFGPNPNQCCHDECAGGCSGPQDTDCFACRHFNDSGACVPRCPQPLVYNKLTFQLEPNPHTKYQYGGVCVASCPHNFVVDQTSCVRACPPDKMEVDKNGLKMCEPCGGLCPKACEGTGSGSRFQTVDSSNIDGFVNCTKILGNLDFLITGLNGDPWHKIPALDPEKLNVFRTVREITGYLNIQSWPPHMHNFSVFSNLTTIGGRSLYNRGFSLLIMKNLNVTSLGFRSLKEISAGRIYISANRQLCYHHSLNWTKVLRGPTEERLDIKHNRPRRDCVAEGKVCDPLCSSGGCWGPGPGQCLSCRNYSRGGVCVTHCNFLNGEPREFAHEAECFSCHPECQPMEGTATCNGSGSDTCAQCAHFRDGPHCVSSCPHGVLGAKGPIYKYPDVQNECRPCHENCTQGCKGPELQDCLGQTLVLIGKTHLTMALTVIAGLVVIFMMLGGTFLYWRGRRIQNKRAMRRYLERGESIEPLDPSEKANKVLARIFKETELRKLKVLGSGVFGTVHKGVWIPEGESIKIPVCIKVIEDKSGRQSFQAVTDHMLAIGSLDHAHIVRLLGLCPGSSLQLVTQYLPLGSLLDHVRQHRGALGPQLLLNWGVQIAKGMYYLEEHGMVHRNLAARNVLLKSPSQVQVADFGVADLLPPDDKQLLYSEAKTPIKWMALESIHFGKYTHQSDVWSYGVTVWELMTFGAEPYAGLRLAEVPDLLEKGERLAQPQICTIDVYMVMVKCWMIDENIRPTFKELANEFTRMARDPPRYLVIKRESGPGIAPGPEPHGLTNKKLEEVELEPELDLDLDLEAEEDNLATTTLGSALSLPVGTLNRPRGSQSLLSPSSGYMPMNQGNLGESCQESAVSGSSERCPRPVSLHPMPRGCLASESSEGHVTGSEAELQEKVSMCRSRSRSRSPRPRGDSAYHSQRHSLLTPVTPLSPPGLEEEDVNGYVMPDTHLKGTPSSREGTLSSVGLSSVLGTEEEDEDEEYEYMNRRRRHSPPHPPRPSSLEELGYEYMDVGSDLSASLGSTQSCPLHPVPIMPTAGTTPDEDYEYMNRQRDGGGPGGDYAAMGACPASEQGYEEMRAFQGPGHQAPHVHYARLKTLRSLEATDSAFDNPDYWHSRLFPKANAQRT
Tyrosine-protein kinase ABL1 (Homo sapiens), sequence (P00519 whole entry): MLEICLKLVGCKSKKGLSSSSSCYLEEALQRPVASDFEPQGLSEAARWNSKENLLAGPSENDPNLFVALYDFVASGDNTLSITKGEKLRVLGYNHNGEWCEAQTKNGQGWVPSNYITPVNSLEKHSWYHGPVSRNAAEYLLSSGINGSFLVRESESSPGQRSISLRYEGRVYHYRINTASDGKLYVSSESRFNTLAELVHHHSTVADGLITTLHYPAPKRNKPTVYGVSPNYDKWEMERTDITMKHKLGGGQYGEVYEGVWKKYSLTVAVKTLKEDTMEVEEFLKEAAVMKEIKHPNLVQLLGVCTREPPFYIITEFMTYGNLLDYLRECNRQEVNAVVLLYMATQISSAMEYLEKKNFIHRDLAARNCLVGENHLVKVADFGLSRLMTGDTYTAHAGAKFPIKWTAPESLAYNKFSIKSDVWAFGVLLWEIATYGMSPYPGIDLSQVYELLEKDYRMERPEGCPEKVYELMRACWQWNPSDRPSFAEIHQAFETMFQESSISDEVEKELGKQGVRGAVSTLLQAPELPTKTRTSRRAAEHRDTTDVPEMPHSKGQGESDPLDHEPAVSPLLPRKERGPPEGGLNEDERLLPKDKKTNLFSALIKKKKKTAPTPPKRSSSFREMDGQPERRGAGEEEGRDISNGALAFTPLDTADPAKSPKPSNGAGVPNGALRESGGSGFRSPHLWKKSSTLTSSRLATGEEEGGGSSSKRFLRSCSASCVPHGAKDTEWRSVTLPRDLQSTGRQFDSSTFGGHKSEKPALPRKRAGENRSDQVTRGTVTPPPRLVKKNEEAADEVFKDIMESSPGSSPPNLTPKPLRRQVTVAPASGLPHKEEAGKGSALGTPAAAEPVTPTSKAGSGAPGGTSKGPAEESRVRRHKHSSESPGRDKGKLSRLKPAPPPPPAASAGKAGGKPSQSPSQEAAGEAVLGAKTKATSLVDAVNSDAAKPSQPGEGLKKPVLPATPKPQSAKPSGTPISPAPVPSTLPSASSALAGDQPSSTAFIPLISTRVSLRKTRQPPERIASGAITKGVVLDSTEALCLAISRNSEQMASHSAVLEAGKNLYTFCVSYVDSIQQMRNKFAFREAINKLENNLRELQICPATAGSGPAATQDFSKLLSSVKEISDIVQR
Death-associated protein kinase 2 (Homo sapiens), sequence (Q9UIK4 whole entry, looked up): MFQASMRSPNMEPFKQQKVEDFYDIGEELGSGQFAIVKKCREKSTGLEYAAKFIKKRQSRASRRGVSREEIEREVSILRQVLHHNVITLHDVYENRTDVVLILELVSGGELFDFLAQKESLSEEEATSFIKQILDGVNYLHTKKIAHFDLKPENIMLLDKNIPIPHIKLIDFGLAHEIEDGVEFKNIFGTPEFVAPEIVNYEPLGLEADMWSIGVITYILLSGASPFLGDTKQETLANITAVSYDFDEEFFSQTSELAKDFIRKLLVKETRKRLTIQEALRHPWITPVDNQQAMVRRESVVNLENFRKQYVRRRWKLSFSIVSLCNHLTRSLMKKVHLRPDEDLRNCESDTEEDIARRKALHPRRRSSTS

| Structure (SMILES) | inhibition [1] [%] | inhibition [2] [%] | inhibition [3] [%] | inhibition [4] [%] | inhibition [5] [%] | inhibition [6] [%] | inhibition [7] [%] | inhibition [8] [%] | inhibition [9] [%] | inhibition [10] [%] | inhibition [11] [%] | inhibition [12] [%] |
| --- | --- | --- | --- | --- | --- | --- | --- | --- | --- | --- | --- | --- |
| CN1CCN(c2ccc(-c3cnc4c(c3)N(Cc3cc(F)ccc3F)CCN4)cn2)CC1 | < 50 | < 50 | < 50 | 59 | < 50 | < 50 | < 50 | < 50 | < 50 | < 50 | < 50 | < 50 |
| CC(=O)N1CCN(c2cc(-c3cnc4c(c3)N(Cc3cc(Cl)ccc3C(F)(F)F)CCN4)ccn2)CC1 | < 50 | < 50 | < 50 | < 50 | 93 | < 50 | < 50 | < 50 | < 50 | < 50 | < 50 | < 50 |
| CN1CCN(c2ccc(-c3cnc4c(c3)N(Cc3c(F)ccc(F)c3Cl)CCN4)cn2)CC1 | < 50 | < 50 | < 50 | 84 | 96 | < 50 | < 50 | < 50 | < 50 | < 50 | < 50 | < 50 |
| FC(F)(F)c1ccc(Cl)cc1CN1CCNc2ncc(-c3ccnc(N4CCNCC4)c3)cc21 | < 50 | 74 | 84 | < 50 | 99 | < 50 | < 50 | < 50 | 92 | < 50 | < 50 | < 50 |
| CN1CCN(c2ccc(-c3cnc4c(c3)N(Cc3cc(Cl)ccc3Cl)CCN4)cn2)CC1 | < 50 | < 50 | < 50 | < 50 | 88 | < 50 | < 50 | < 50 | < 50 | < 50 | < 50 | < 50 |
| O=C(c1ccc(-c2cnc3c(c2)N(Cc2cc(Cl)ccc2C(F)(F)F)CCN3)cc1)N1CCC(N2CCCC2)CC1 | < 50 | < 50 | < 50 | < 50 | 96.6 | 93 |  | < 50 | 76.4 |  |  |  |
| O=C(O)c1ccc(-c2cnc3c(c2)N(Cc2cc(Cl)ccc2C(F)(F)F)CCN3)cc1 | < 50 | < 50 | < 50 | < 50 | < 50 | < 50 |  | < 50 | < 50 |  |  |  |
| CN1CCN(c2ccc(-c3cnc4c(c3)N(Cc3cc(Cl)ccc3C(F)(F)F)CCN4)cn2)CC1 | < 50 | 90 | < 50 | < 50 | 88 | < 50 | < 50 | < 50 | < 50 | < 50 | < 50 | < 50 |
| O=C(c1ccc(-c2cnc3c(c2)N(Cc2cc(Cl)ccc2C(F)(F)F)CCN3)cc1)N1CCCCC1 | < 50 | < 50 | < 50 | < 50 | < 50 | < 50 |  | < 50 | < 50 |  |  |  |
| COC1CCN(C(=O)c2ccc(-c3cnc4c(c3)N(Cc3cc(Cl)ccc3C(F)(F)F)CCN4)cc2)CC1 | < 50 | < 50 | < 50 | < 50 | 74.2 | < 50 |  | < 50 | < 50 |  |  |  |
